S100A4 MyoIIA = blocks human S100A4 binding to myosin IIA peptide; P26447; S100A4/TAMRA-MyoIIA peptide fluorescence polarization; inhibition, % at 10.7 µM; actives 0.14% (n = 360,000); AID 652163;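 active means mean inhibition of at least 70% across replicates, with every replicate also reaching that level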
Target sequence (P26447 whole entry, looked up): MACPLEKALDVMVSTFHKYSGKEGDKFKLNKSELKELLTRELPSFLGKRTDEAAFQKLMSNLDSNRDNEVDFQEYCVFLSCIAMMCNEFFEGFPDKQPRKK
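Test system: S100A4 monomer protein; Medium: HEPES pH 7.2 with CaCl2, KCl, NaCl, DTT, Triton; Probe or stimulus: TAMRA-labelled myosin IIA heavy-chain peptide probe, 5 nM; Doses: one dose per compound; Times: polarization read 5 min after assay mix addition, stable 5–60 min; Benchmarks: neutral control DMSO, positive control TFP.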
DENV2 CPE rescue = DENV2-induced cell death inhibition; DENV2-infected cells, cytopathic effect rescue, plate reader; CPE inhibition, % at 9.99 µM; actives 1.7% (n = 350,000); AID 651640; in the data active means CPE inhibition above about 20%, passing the limit was not always enough; tested in BHK-21 cells
Cneo AK release = Cryptococcus neoformans lysis via adenylate kinase release. C. neoformans lysis, adenylate kinase release luminescence, 4 h; normalised: neutral wells 0, clomiphene wells 100. lysis activity, % at 15 µM. actives 0.2% (n = 360,000);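 active means mean lysis activity across replicates of at least 80%, whatever share of replicates individually reach that level; inactive means mean lysis activity below 80%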
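Material: C. neoformans cells; Schedule: 4 h static compound exposure, 37 °C, read 1 h post-reagent; Measured by: adenylate kinase release luminescence; Read-out: signal increase indicating cell lysis; Controls: Clomiphene as positive lysis control.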
AF4-AF9 inh = MLL-AF4/AF9 protein interaction inhibition | AlphaScreen, biotin-AF4 peptide binding to FLAG-AF9 | inhibition, % at 10 µM | actives 0.47% (n = 350,000);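 active means every replicate reaching a set inhibition limit, whatever the replicate mean, cut at about 25% in these data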
Target sequence (P42568 whole entry, looked up): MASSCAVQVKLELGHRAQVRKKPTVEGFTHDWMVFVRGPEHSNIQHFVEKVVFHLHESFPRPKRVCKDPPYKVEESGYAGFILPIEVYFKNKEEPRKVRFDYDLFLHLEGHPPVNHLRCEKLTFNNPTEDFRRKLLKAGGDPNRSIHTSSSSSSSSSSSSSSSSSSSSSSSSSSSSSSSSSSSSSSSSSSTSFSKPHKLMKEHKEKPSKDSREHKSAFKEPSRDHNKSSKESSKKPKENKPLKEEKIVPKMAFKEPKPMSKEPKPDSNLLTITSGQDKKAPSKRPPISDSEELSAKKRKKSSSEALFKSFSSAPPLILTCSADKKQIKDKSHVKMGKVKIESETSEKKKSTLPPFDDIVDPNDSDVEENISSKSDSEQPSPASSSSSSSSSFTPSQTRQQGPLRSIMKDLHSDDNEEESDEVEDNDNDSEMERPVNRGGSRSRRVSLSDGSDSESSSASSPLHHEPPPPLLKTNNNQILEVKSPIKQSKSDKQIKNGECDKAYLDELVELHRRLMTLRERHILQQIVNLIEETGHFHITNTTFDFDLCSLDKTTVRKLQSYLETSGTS
Ecoli rRNA inh = inhibitors of bacterial rRNA selective over humanized ribosomes; actives 1.6% (n = 350,000); GFP signal change (wild-type ribosome), % (concentration not given with the values); E. coli WT GFP vs humanized-ribosome RFP mutants, fluorescence, 24 h; hits give low values; DMSO median 0, no signal -100; AID 720706;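 active means significant combined selectivity score with lowered wild-type GFP, culture density cut under 30%, mutant RFP and density less affected; inactive means any of these conditions unmet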
PfHsp90 set2 = inhibits growth of yeast expressing Plasmodium falciparum Hsp90. S. cerevisiae expressing PfHsp90, BacTiter-Glo ATP, 48 h; yeast lacking PDR1 and PDR3 efflux regulators. inhibition, % at 9.4 µM. actives 0.32% (n = 310,000);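 active means every replicate shows inhibition above about 80%, whatever the replicate mean, limit read from the data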
Each line names hits and unclear results; the compound was inactive in the other large screens. An excerpt weighted towards active compounds, which were near 3.2% of everything screened.

CN(C)CC(=O)Nc1ccc2c(c1)[C@H]1C[C@@H](CC(=O)N3CCOCC3)O[C@@H](CO)[C@H]1O2	none (no result: S100A4 MyoIIA, AF4-AF9 inh, PfHsp90 set2)
CCCNC(=O)N1CC2(C1)[C@H](c1ccccc1)[C@H](CO)N2CC1CC1	none (no result: Cneo AK release, PfHsp90 set2)
COc1ccccc1NC(=O)COc1ccc2ccccc2c1	Ecoli rRNA inh -31
O=C(N/N=C/C1CC=CCC1)c1ccccc1O (configuration not stated)	none (no result: S100A4 MyoIIA, DENV2 CPE rescue, AF4-AF9 inh, Ecoli rRNA inh)
C#CCOCCOCCOCCNc1nc(N2CCN(C(=O)[C@H](CCC(=O)O)n3cc([C@@H](N)CC(N)=O)nn3)CC2)nc(N2CCN(C(=O)[C@H](CCC(=O)O)n3cc([C@@H](N)CC(N)=O)nn3)CC2)n1	DENV2 CPE rescue inconclusive
COc1ccc(CN2[C@@H](CC(=O)O)c3cc(C(F)(F)F)ccc3S2(=O)=O)cc1	none
Cc1ccc(/C=C/C(=O)c2ccc(O)cc2)cc1	Ecoli rRNA inh -27 (no result: DENV2 CPE rescue, Cneo AK release)
C[C@@H]1CCCCO[C@H](CN(C)C(=O)Nc2ccc(C(F)(F)F)cc2)[C@H](C)CN([C@@H](C)CO)C(=O)c2cc(NS(C)(=O)=O)ccc2O1	none (no result: PfHsp90 set2)
C[C@@H]1CN([C@@H](C)CO)C(=O)c2cc(C#CCN(C)C)cnc2O[C@H]1CN(C)C(=O)CN1CCOCC1	none (no result: PfHsp90 set2)
O=C(NCC(F)(F)F)[C@H]1[C@H](CO)[C@H]2Cn3c(ccc(-c4cccnc4)c3=O)[C@@H]1N2Cc1ccccc1	none (no result: PfHsp90 set2)
COc1cc(N=Nc2ccc3ccccc3c2)ccc1O	DENV2 CPE rescue inconclusive, AF4-AF9 inh 29, PfHsp90 set2 110
CCN(Cc1ccncc1)C(=O)c1ccco1	DENV2 CPE rescue 25
COc1ccc(S(=O)(=O)N(C)C[C@H]2Oc3ccc(NC(=O)Nc4c(C)noc4C)cc3C(=O)N([C@@H](C)CO)C[C@H]2C)cc1	none (no result: PfHsp90 set2)
Cn1nc(C(F)(F)F)c(-c2ccc(Br)cc2)c1NC(=O)c1ccco1	Ecoli rRNA inh -32
COc1cccc(CC(=O)Nc2nc(-c3cc(OC)ccc3OC)cs2)c1	Ecoli rRNA inh -24 (no result: DENV2 CPE rescue, Cneo AK release)
CCCNC(=O)N[C@@H]1CC[C@H](CCn2cc(-c3cccc(F)c3)nn2)O[C@@H]1CO	DENV2 CPE rescue inconclusive (no result: PfHsp90 set2)
CCCC#Cc1ccc2c(c1)O[C@H](CN(C)CCC)[C@H](C)CN([C@@H](C)CO)S2(=O)=O	Cneo AK release 103 (no result: PfHsp90 set2)
CC(C)C[C@@H]1COc2cc(NCCO)ccc2S(=O)(=O)N1	DENV2 CPE rescue 59 (no result: Cneo AK release, PfHsp90 set2)
C[C@@H]1CN([C@@H](C)CO)C(=O)Cc2cc(NC(=O)Nc3cccc4ccccc34)ccc2O[C@@H]1CN(C)C(=O)Nc1cccc2ccccc12	none (no result: PfHsp90 set2)
CC=Cc1ccc2n(c1=O)C[C@@H]1[C@@H](CO)[C@H](C(=O)NCC3CC3)N(Cc3ccncc3)[C@H]21 (mixture of isomers)	none (no result: PfHsp90 set2)
O=C(Nc1ccc(N2CCOCC2)cc1)c1ccc([N+](=O)[O-])o1	Ecoli rRNA inh -19
C[C@@H]1CN([C@H](C)CO)C(=O)Cc2cc(NC(=O)NC3CCCCC3)ccc2O[C@@H]1CN(C)Cc1ccc(C(=O)Nc2ccccc2N)cc1	DENV2 CPE rescue 28.3 (no result: Cneo AK release, PfHsp90 set2)
COC(=O)c1nn(-c2ccc(OC)cc2)c(=O)cc1O	none
O=C([C@H]1[C@H](CO)[C@H]2Cn3c(cccc3=O)[C@H]2N1CCC(F)(F)F)N1CCCCC1	Cneo AK release 93 (no result: PfHsp90 set2)
COc1cc(/C=N/NC2=NCCCCC2)ccc1O	none
CC(C)(C)OC(=O)NOCC(=O)N(CC(=O)c1ccccc1)Cc1ccccc1	DENV2 CPE rescue 28.7 (no result: AF4-AF9 inh)
O=C(Cc1ccncc1)NCC[C@@H]1CC[C@H](NC(=O)C2CC2)[C@H](CO)O1	none (no result: PfHsp90 set2)
CC(C)NC(=O)N(C)C[C@H]1Oc2ccc(NC(=O)CCC(F)(F)F)cc2C(=O)N([C@@H](C)CO)C[C@@H]1C	DENV2 CPE rescue 23 (no result: PfHsp90 set2)
C[C@@H]1CN([C@@H](C)CO)C(=O)c2cc(C3=CCCCC3)cnc2O[C@H]1CN(C)C(=O)Cc1cccnc1	Cneo AK release 110 (no result: PfHsp90 set2)
COc1ccc(NC(=O)Nc2ccc3c(c2)C(=O)N([C@H](C)CO)C[C@H](C)[C@@H](CN(C)C)OCCCC[C@@H](C)O3)cc1	DENV2 CPE rescue inconclusive (no result: PfHsp90 set2)
NC(=S)N/N=C\c1ccccc1OCc1ccccc1	Ecoli rRNA inh -26
COc1ccc(NC(=O)N(C)C[C@@H]2OCCCC[C@@H](C)Oc3ccc(NC(=O)CCCN(C)C)cc3C(=O)N([C@@H](C)CO)C[C@H]2C)cc1	DENV2 CPE rescue 67 (no result: PfHsp90 set2)
COc1ccc(NC(=O)N2CC3(C2)CN(CC2CC2)[C@@H](CO)c2c3c3ccc(OC)cc3n2C)cc1	none (no result: Cneo AK release, PfHsp90 set2)
C[C@@H]1CN([C@H](C)CO)C(=O)c2cc(N(C)C)ccc2O[C@@H](C)CCCCO[C@@H]1CN(C)Cc1ccc(C(=O)O)cc1	DENV2 CPE rescue inconclusive (no result: PfHsp90 set2)
Cc1ccc(-c2ccc3c(c2)O[C@H](CN(C)C(=O)Nc2ccc(F)cc2)[C@@H](C)CN([C@@H](C)CO)S3(=O)=O)cc1	none (no result: PfHsp90 set2)
Oc1ccccc1/C=N/NC(=S)NC1CC2C=CC1C2 (configuration not stated)	Ecoli rRNA inh -39 (no result: Cneo AK release, AF4-AF9 inh)
NS(=O)(=O)c1ccc(N=Nc2c(O)ccc3ccccc23)cc1	none (no result: Cneo AK release)
COc1ccc2c3c([nH]c2c1)[C@H](CO)N(S(C)(=O)=O)CC31CN(CC2CCOCC2)C1	S100A4 MyoIIA 102 (no result: Cneo AK release, PfHsp90 set2)
N#Cc1cnn(-c2cc(Cl)ccc2Cl)c1N	DENV2 CPE rescue inconclusive (no result: Ecoli rRNA inh, PfHsp90 set2)
O=C(NC(=S)Nc1ccc(Br)c(Cl)c1)C1CC1	Ecoli rRNA inh -27
COc1ccccc1CNc1ccc([N+](=O)[O-])cc1C	none (no result: Cneo AK release)
COc1ccc(CC(=O)NCC2CCCN(Cc3ccc(OC(F)(F)F)cc3)C2)cc1 (configuration not stated)	DENV2 CPE rescue 20 (no result: Ecoli rRNA inh)
COc1cccc(CNC(=O)C[C@@H]2C=C[C@@H](NC(=O)C3CC3)[C@H](CO)O2)c1	none (no result: PfHsp90 set2)
COc1cccc(/C=C2\SC(=S)N(C(C(=O)O)c3ccccc3)C2=O)c1OC (configuration not stated)	Ecoli rRNA inh -34
O=c1cc(C(F)(F)F)[nH]c2ccc(C(F)(F)F)cc12	Ecoli rRNA inh -50 (no result: Cneo AK release, AF4-AF9 inh)
N#C[C@H]1[C@H](c2ccc(C#CC3CCCC3)cc2)[C@H](CO)N1S(=O)(=O)c1ccccc1	none (no result: PfHsp90 set2)
COc1ccc(CN(C)C[C@H]2OCCCC[C@@H](C)Oc3ccc(NC(=O)Cc4ccccc4)cc3C(=O)N([C@@H](C)CO)C[C@@H]2C)cc1	DENV2 CPE rescue inconclusive (no result: S100A4 MyoIIA, AF4-AF9 inh, PfHsp90 set2)
O=C(NC1CCC1)[C@H]1[C@H](CO)[C@H]2Cn3c(ccc(C4=CCCCC4)c3=O)[C@H]2N1C(=O)C1CCOCC1	DENV2 CPE rescue 65 (no result: PfHsp90 set2)
O=C(Nc1ccc(N2CCOCC2)cc1)c1cc2c(s1)CCCCC2	Ecoli rRNA inh -22 (no result: Cneo AK release)
CC(C)CNC(=O)C1(C)CCCN1C(=O)c1ccncc1 (configuration not stated)	none (no result: PfHsp90 set2)

Compound activity from PubChem.
